Drawing on ChEMBL document CHEMBL1137090, “Heterocyclic bis-cations as starting hits for design of inhibitors of the bifunctional enzyme histidine-containing protein kinase/phosphatase from Bacillus subtilis” (J Med Chem, 2004), this text covers inhibition, EC50 and Activity for 46 molecules.

For orientation: inhibition means how much of the control response was suppressed. The EC50 is the midpoint of the concentration-response curve.

In assay [1] the target is T1, HPr kinase/phosphorylase (Bacillus subtilis (strain 168)) (UniProt O34483).
T1 sequence (whole entry): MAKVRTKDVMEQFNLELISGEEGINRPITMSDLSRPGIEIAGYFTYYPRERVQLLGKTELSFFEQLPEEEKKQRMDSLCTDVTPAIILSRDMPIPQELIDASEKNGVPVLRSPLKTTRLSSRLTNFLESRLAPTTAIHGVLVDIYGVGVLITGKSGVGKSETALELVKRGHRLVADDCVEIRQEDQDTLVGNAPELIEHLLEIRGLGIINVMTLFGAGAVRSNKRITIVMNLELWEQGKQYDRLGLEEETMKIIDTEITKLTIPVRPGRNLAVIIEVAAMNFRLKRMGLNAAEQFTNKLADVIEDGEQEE
The assay can be described thus: Percent inhibition of Histidine containing protein K in kinase assay with histidine containing protein at 10 uM. An outline of the steps: (§1)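 Single-point kinase test at 10 and 100 µM final compound. HPr(His)6 (10 µM) is phosphorylated by 100 nM B. subtilis HPrK/P(Trx-His6-S-tag) with 0.5 mM [γ-32P]ATP, 5 mM MgCl2, 2 mM FBP, 0.1% BSA, 50 mM Tris pH 8; 37 °C, 10 min. 32P incorporation measured on P81 paper by scintillation.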

In assay [2] the target is T1, HPr kinase/phosphorylase (Bacillus subtilis (strain 168)). As to the kind of experiment: Percent inhibition of Histidine containing protein K in kinase assay with histidine containing protein at 100 uM. A digest of the protocol: as §1
Another assay has as its target T2, HPr kinase/phosphorylase (Bacillus subtilis (strain 168), UniProt O34483).
T2 sequence (O34483 whole entry): T1 sequence (whole entry)
The assay can be described thus: Inhibition of histidine containing protein in kinase assay. An outline of the steps: (§2)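 B. subtilis HPrK/P(Trx-His6-S-tag) kinase, 100 nM, added last to start the reaction with 10 µM HPr(His)6 or Crh(His)6, 0.5 mM [γ-32P]ATP, 5 mM MgCl2, 2 mM FBP, 0.1% BSA, 50 mM Tris pH 8, 10% DMSO; 37 °C, 10 min. Read-out is P81 paper capture, H3PO4 washes and scintillation counting. Thirteen serial inhibitor concentrations, typically in triplicate; EC50 and Hill coefficient from nonlinear regression.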

A short description of assay [3]: Hill slope for the compound was measured for inhibition of Crh kinase assay.
The nature of assay [4]: Hill slope for the compound was measured for inhibition of histidine containing protein kinase assay. A digest of the protocol: as §2
Assay [5] deals with HPr kinase/phosphorylase (Bacillus subtilis) (UniProt O34483). As to the kind of experiment: Effective concentration for inhibition of HPr kinase/phosphorylase in kinase assay.
For assay [6], the target named is T1, HPr kinase/phosphorylase (Bacillus subtilis (strain 168)). The assay can be described thus: Percent inhibition of Histidine containing protein K/P in kinase assay. Also on record: concentration or dose not given beside the values. The conditions noted are these: concentration not given here.
Assay [7] shares this target. The assay can be described thus: Percent inhibition of Histidine containing protein K in kinase assay at 10 uM. A digest of the protocol:
as §1

Assay [8] shares this target. As to the kind of experiment: Percent inhibition of Histidine containing protein K in kinase assay at 100 uM. An outline of the steps:
as §1

In the case of `Nc1n(Cc2ccccc2)c2ccccc2[n+]1CCCCCCCCCCCCNc1ccccc1`, the inhibition in assay [1] amounted to 46%; in [2] it was 96%.
On the same counts, the results for `Nc1n(Cc2ccccc2)c2ccccc2[n+]1CCCCCCCCCCCCN1C(=O)c2ccccc2C1=O` are 40% and 97%.
Taken in the same sequence, the figures for `Nc1n(Cc2ccccc2)c2ccccc2[n+]1CC(=O)[O-]` were 2% and 3%.
Regarding `CC(C)(C)OC(=O)NCCCCCCCCCCC[n+]1c(N)n(Cc2ccccc2)c2ccccc21`, the inhibition in assay [1] was 14%; in [2] it was 96%.
Consider `Nc1n(Cc2ccccc2)c2ccccc2[n+]1CCCO`, for which the results for the inhibition in [1] and in assay [2] were 4% and 6%, respectively.
On the same counts, the results for `Nc1n(Cc2ccccc2)c2ccccc2[n+]1CCCCCCCCCCCCNC1CCCCC1` are 11% and 93%.
On the same counts, the results for `CC(C)(C)OC(=O)NCCC[n+]1c(N)n(Cc2ccccc2)c2ccccc21` are 18% and 12%.
`Nc1n(Cc2ccccc2)c2ccccc2[n+]1CCCCCCCC[n+]1c(N)n(Cc2ccccc2)c2ccccc21`: the concentration for a half-maximal effect (EC50) at HPr kinase/phosphorylase came to 20 µM; in [5] it was 71 µM. Further, the results for the Activity in assay [3] and in [4] were 2.2 and 1.1, respectively.
`Nc1cccc[n+]1CCCCCCCCCCCC[n+]1ccccc1N`: the inhibition in [6] is < 5%.
Turning to `Nc1n(Cc2ccccc2)c2ccccc2[n+]1CCCCCNCc1ccccc1`, the results for the inhibition in assay [1] and in assay [2] were 12% and 53%, respectively.
Turning to `CCCCCCCCCCCC[n+]1c(N)n(Cc2ccc(OC)cc2)c2ccccc21`, the inhibition in assay [1] was 34%; in assay [2], 95%.
Taken in the same sequence, the figures for `CCCCCCCC[n+]1c(N)n(Cc2ccccc2)c2ccccc21` were 9% and 55%.
Taken in the same sequence, the figures for `Nc1n(Cc2ccccc2)c2ccccc2[n+]1CC(=O)Nc1ccccc1` were 13% and 16%.
For the molecule `NCCC[n+]1c(N)n(Cc2ccccc2)c2ccccc21`, the results for the inhibition in assay [1] and in assay [2] were 18% and 24%, respectively.
Taken in the same sequence, the figures for `NC(=O)CCCCC[n+]1c(N)n(Cc2ccccc2)c2ccccc21` were 3% and 11%.
On the same counts, the results for `CCCCCCCCCCCC[n+]1c(N)n(CCCc2ccccc2)c2ccccc21` are 38% and 96%.
As for `Nc1cc2c(n[n+]1CCCCCCCCCCCC[n+]1nc3c(cc1N)-c1ccccc1CC3)CCc1ccccc1-2`, the inhibition in assay [6] is < 5%.
Take `CCCCCCCCCCCC[n+]1c(N)n(Cc2ccc(Cl)c(Cl)c2)c2ccccc21`: the results for the inhibition in assay [1] and in assay [2] were 9% and 51%, respectively.
With `Cn1c(N)[n+](CCCCCCCCCCCC[n+]2c(N)n(C)c3ccccc32)c2ccccc21`, the inhibition in assay [6] is 64%.
Turning to `Nc1n(Cc2ccccc2)c2ccccc2[n+]1CCCCCCCCCCCCNCc1ccccc1`, the inhibition in assay [1] is 50%; in assay [2], 96%.
As for `Nc1n(Cc2ccccc2)c2ccccc2[n+]1Cc1ccccc1`, the inhibition came to 13% in assay [1] and 33% in assay [2].
On the same counts, the results for `Nc1n(Cc2ccccc2)c2ccccc2[n+]1CCCCCC(=O)[O-]` are 3% and 10%.
Taken in the same sequence, the figures for `CCCCCCCCCCCC[n+]1c(N)n(Cc2ccc(C)cc2)c2ccccc21` were 0% and 23%.
On the same counts, the results for `Nc1n(Cc2ccccc2)c2ccccc2[n+]1CCCCCN1CCN(c2ccccc2)CC1` are 13% and 34%.
As for `NCCCCCCCCCCC[n+]1c(N)n(Cc2ccccc2)c2ccccc21`, the inhibition in assay [1] is 24%; in assay [2] it was 62%.
On the same counts, the results for `NCCCCCC[n+]1c(N)n(Cc2ccccc2)c2ccccc21` are 12% and 33%.
As for `Nc1c2ccccc2cc[n+]1CCCCCCCCCCCC[n+]1ccc2ccccc2c1N`, the inhibition in assay [6] is < 5%.
Consider `Nc1sc2ccccc2[n+]1CCCCCCCCCCCC[n+]1c(N)sc2ccccc21`, for which the inhibition in assay [6] is < 5%.
On to `Nc1n(Cc2ccccc2)c2ccccc2[n+]1CCCCCCCCCCCCN1CCN(c2ccccc2)CC1`, for which the inhibition in assay [1] was 41%; in assay [2], 96%.
Taken in the same sequence, the figures for `CNC(=O)C[n+]1c(N)n(Cc2ccccc2)c2ccccc21` were 7% and 7%.
On the same counts, the results for `Nc1n(Cc2ccccc2)c2ccccc2[n+]1CCCc1ccccc1` are 11% and 20%.
Turning to `c1c[n+](CCCCCCCCCCCC[n+]2cc[nH]c2)c[nH]1`, the inhibition in [6] is < 5%.
As for `Nc1n(Cc2ccccc2)c2ccccc2[n+]1CCCCCCO`, the inhibition was determined as 13% in [1] and 5% in assay [2].
On the same counts, the results for `Nc1n(Cc2ccccc2)c2ccccc2[n+]1CCCCCCCCN1CCN(c2ccccc2)CC1` are 33% and 86%.
On the same counts, the results for `CCCCCCCCCCCC[n+]1c(N)n(Cc2ccc(Cl)cc2)c2ccccc21` are 17% and 21%.
Taken in the same sequence, the figures for `Nc1n(Cc2ccccc2)c2ccccc2[n+]1CCCCCCCCCCCCN1CCOCC1` were 31% and 90%.
Consider `Nc1n(Cc2ccccc2)c2ccccc2[n+]1CCCCCCCCCCC(=O)[O-]`, for which the inhibition came out at 2% in assay [1] and 39% in assay [2].
On the same counts, the results for `CCCCCCCCCCCC[n+]1c(N)n(CCc2ccccc2)c2ccccc21` are 0% and 98%.
Taken in the same sequence, the figures for `Nc1n(Cc2ccccc2)c2ccccc2[n+]1CCCCCCCCCCCO` were 9% and 37%.
Taken in the same sequence, the figures for `CN1CCN(CCCCCCCCCCCC[n+]2c(N)n(Cc3ccccc3)c3ccccc32)CC1` were 35% and 93%.
Consider `CC(C)(C)OC(=O)NCCCCCC[n+]1c(N)n(Cc2ccccc2)c2ccccc21`, for which the inhibition was 9% in assay [1] and 14% in assay [2].
Turning to `CCC[n+]1c(N)n(Cc2ccccc2)c2ccccc21`, the inhibition in assay [1] amounted to 13%; in assay [2], 14%.
Taken in the same sequence, the figures for `CCCCC[n+]1c(N)n(Cc2ccccc2)c2ccccc21` were 12% and 32%.
Consider `Nc1n(Cc2ccccc2)c2ccccc2[n+]1CCCCC[n+]1c(N)n(Cc2ccccc2)c2ccccc21`, for which the EC50 on HPr kinase/phosphorylase was 93 µM; in assay [5] it was 210 µM. In addition, the Activity in [3] and in [4] was 1.3 in each case.
Turning to `Nc1ncnc2c1ncn2[C@@H]1O[C@H](COP(=O)(O)OP(=O)(O)O)[C@@H](O)[C@H]1O` [ADENOSINE DIPHOSPHATE], the figures for the EC50 (on HPr kinase/phosphorylase; in assay [5]) were 4300 µM and 7400 µM, respectively. The results for the Activity in [3] and in assay [4] were 1.4 and 0.9, respectively.
For `CCCCCCCCCCCC[n+]1c(N)n(Cc2ccccc2)c2ccccc21`, the EC50 on HPr kinase/phosphorylase was 29 µM; in assay [5] it was 32 µM. Also, the Activity in [3] worked out at 6.4; in assay [4] it was 5.3. In addition, the inhibition in assay [7] was determined as 18%; in assay [8], 90%.
